Measurements published in ChEMBL document CHEMBL5038582, “Adamantyl Isothiocyanates as Mutant p53 Rescuing Agents and Their Structure-Activity Relationships” (J Med Chem, 2021).
The source made the active and inactive calls. The rule behind the calls is not given here.

Assays:
MDA-MB-468 [1] = test: Induction of apoptosis in human MDA-MB-468 cells expressing p53 R273H mutant assessed fold increase in number of Annexin-V stained cells at 6 to 12 uM incubated for 24 hrs by AnnexinV-FITC and PI staining based flow cytometry relative to control; assay type: functional; details: dose 6-12 µM
How it was run: (§1)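 24 h treatment, DMSO control. Cells scraped, washed in PBS, then given fluorochrome-conjugated Annexin V for 15 min at RT in the dark, followed by PI (0.1 µg/ml) in binding buffer. Read by flow cytometry on LSRFortessa. Annexin V-positive cells expressed relative to the DMSO control.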

MDA-MB-231 [2] = test: Cell cycle arrest in human MDA-MB-231 cells expressing p53 R280K mutant assessed as accumulation of cells at G1 phase at 6 uM measured after 24 hrs by PI staining based flow cytometry (reference value: 42.9%)
MDA-MB-468 [3] = test: Antiproliferative activity against human MDA-MB-468 cells transfected with non-specific siRNA assessed as inhibition of cell growth at 5 to 25 uM measured after 24 hrs by WST-1 assay; assay type: functional, cell-based; details: dose 5-25 µM
How it was run: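 MDA-MB-468 cells plated at 50-60% confluence 24 h before transfection. p53 SMARTpool or non-specific siRNA (0.430 nmol) given with Lipofectamine 2000 in Opti-MEM for 5 h, repeated after 24 h. Drug or DMSO added 72 h after the first transfection. Proliferation read by WST-1, % of DMSO control.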

[4] = test system: Cellular tumor antigen p53 (Homo sapiens), P04637 [R280K]; test: Reactivation of transactivation function to p53 R280K mutant in human MDA-MB-231 cells assessed as ATM activation by measuring increase in phosphorylation of ATM at serine 1981 residue at 6 uM measured after 24 hrs by immunoblot analysis; assay type: cell-based; details: filed as activator
How it was run: (§2)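 DMSO or 6 µM for 24 h. 250 µg of lysate run on 4-12% SDS-PAGE, blot probed with anti-pATM Ser1981 (1:500), then anti-mouse HRP secondary with ECL detection. GAPDH reprobe as control. Triplicate experiments.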

[5] = test system: Cellular tumor antigen p53 (Homo sapiens), P04637 [R273H]; test: Reactivation of transactivation function to p53 R273H mutant in human MDA-MB-468 cells assessed as ATM activation by measuring increase in phosphorylation of ATM at serine 1981 residue at 6 uM measured after 24 hrs by immunoblot analysis; assay type: cell-based; details: filed as activator; how it was run: as §2
MDA-MB-231 [6] = test: Induction of apoptosis in human MDA-MB-231 cells expressing p53 R280K mutant assessed increase in number of Annexin-V stained cells at 6 to 12 uM incubated for 24 hrs by AnnexinV-FITC and PI staining based flow cytometry; assay type: functional, cell-based; details: dose 6-12 µM; how it was run: as §1

S=C=NCCCC12CC3CC(CC(C3)C1)C2
fold change (FC) (MDA-MB-468 [1]): 2 | Activity (MDA-MB-231 [2]): 48.2% | Activity (MDA-MB-468 [3]): Active | Activity [4]: Active | Activity [5]: Active

[Se]=C=NCCC12CC3CC(CC(C3)C1)C2
Activity (MDA-MB-231 [6]): Active
